According to ChEMBL document CHEMBL1138739, “Synthesis, nicotinic acetylcholine receptor binding, and antinociceptive properties of 2'-fluoro-3'-(substituted phenyl)deschloroepibatidine analogues. Novel nicotinic antagonist” (J Med Chem, 2004):
pKi: −log10 of the molar value. The source made the active and inactive calls.

Tests used:
Mus musculus [1] = assay: Percent effect on the body temperature was measured at a dose of 5 mg/kg; type: functional
Mus musculus [2] = species on record: Mus musculus; assay: Antinociceptive response was determined in mice using tail flick method; type: functional
In short: (§1)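 Mice; epibatidine analogues given i.t., tail-flick (D'Amour–Smith) latency read 5 min later. Baseline 2–4 s, 10 s cutoff. %MPE = [(test − control)/(10 − control)] × 100. Eight to twelve mice per dose, at least four doses for dose–response; ED50 with confidence limits, or percent effect at a single dose.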

Mus musculus [3] = species on record: Mus musculus; assay: Antinociceptive response was determined in mice using hot plate flick method; type: functional
In short: (§2)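 Mice, 8 per dose, given analogues sc and placed on a 55.0 °C hot plate 5 min later. Two control latencies at least 10 min apart, normally 8–12 s. Endpoint is paw lick or jump. %MPE = [(test − control)/(40 − control)] × 100. ED50 with confidence limits, or percent effect at a single dose.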

Mus musculus [4] = species on record: Mus musculus; assay: Antinociceptive response was determined in mice using spontaneous activity method; type: functional
In short: (§3)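 Mice given 0.9% saline or analogue sc and put in individual photocell activity cages 5 min later. Beam interruptions counted over the next 10 min. ED50 with confidence limits, or percent effect at a single dose.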

Mus musculus [5] = assay: Antinociceptive response was determined in mice at a dose of 10 mg/kg using hot plate flick method; type: functional; in short: as §2
[6] = molecular target: Neuronal acetylcholine receptor; alpha4/beta2 (Rattus norvegicus, UniProt P09483+P12390); assay: Inhibition of alpha beta[3H]epibatidine binding to Nicotinic acetylcholine receptor alpha4-beta2 of rat cerebral cortex; type: tissue-based
Chain of Neuronal acetylcholine receptor; alpha4/beta2 (P09483 whole entry): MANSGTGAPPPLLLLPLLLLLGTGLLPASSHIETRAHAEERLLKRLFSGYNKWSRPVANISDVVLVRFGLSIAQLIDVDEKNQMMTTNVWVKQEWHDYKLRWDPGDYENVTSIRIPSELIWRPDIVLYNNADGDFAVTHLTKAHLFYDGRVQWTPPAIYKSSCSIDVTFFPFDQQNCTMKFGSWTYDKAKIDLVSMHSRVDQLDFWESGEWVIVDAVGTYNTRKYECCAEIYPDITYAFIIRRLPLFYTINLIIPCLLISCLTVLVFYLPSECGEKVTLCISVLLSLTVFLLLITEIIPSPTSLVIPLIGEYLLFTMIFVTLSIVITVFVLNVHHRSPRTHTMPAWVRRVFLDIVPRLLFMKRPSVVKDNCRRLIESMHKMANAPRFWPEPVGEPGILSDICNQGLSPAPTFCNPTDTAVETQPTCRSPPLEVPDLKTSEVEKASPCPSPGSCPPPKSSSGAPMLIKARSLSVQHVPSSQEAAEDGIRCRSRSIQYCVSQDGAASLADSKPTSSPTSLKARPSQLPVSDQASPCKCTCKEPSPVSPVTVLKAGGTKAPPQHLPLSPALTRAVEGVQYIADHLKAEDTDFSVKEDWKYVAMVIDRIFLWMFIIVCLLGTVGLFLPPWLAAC
Chain of Neuronal acetylcholine receptor; alpha4/beta2 (P12390 whole entry): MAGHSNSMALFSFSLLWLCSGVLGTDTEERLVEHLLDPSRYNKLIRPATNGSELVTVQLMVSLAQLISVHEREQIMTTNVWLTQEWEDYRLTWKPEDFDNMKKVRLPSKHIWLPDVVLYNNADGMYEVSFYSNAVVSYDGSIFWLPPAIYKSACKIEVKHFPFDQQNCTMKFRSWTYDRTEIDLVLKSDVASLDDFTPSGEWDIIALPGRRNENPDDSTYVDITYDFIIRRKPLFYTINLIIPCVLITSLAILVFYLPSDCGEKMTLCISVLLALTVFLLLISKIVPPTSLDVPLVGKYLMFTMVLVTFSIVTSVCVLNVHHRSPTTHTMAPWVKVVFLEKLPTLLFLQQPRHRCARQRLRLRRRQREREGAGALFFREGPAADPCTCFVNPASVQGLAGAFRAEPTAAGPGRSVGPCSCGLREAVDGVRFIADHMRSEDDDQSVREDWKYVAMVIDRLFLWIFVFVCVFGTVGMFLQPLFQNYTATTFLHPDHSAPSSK

Mus musculus [7] = assay: Antinociceptive response was determined in mice at a dose 10 mg/kg using tail flick method; type: functional; in short: as §1
Mus musculus [8] = assay: Antinociceptive response was determined in mice at a dose of 10 mg/kg using hypothermia method; type: functional
In short: (§4)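 Rectal temperature in mice by thermistor probe inserted 24 mm, read just before and at several times after sc saline or analogue. ED50 with confidence limits, or change at a single dose.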

Mus musculus [9] = assay: Percent effect on the body temperature was measured at a dose of 1 mg/kg; type: functional
Mus musculus [10] = species on record: Mus musculus; assay: Antinociceptive response was determined in mice using hypothermia method; type: functional; in short: as §4
Mus musculus [11] = assay: Antinociceptive response was determined in mice at a dose of 1 mg/kg using hot plate flick method; type: functional
[12] = molecular target: Neuronal acetylcholine receptor subunit alpha-7 (Rattus norvegicus, UniProt Q05941); assay: Inhibition of [125I]-iodo-MLA binding to Nicotinic acetylcholine receptor alpha-7 of rat cerebral cortex; type: tissue-based
Chain of Neuronal acetylcholine receptor subunit alpha-7 (Q05941 whole entry): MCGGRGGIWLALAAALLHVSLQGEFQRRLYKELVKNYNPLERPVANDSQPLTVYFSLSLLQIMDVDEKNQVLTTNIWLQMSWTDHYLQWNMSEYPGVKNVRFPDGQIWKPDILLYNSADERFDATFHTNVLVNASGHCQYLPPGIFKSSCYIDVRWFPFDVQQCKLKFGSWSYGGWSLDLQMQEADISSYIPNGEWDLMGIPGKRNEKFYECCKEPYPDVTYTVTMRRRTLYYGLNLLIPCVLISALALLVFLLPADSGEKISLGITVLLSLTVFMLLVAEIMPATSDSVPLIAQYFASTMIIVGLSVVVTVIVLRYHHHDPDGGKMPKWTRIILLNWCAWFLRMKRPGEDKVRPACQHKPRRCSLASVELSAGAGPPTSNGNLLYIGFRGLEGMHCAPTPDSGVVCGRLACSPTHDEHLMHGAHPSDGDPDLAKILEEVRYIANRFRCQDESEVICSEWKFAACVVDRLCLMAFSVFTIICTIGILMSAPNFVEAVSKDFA

Mus musculus [13] = assay: Antinociceptive response was determined in mice at a dose of 15 mg/kg using hot plate flick method; type: functional; in short: as §2
Mus musculus [14] = assay: Antinociceptive response was determined in mice at a dose 15 mg/kg using tail flick method; type: functional; in short: as §1
Mus musculus [15] = assay: Antinociceptive response was determined in mice at a dose of 10 mg/kg using spontaneous activity method; type: functional; in short: as §3
Mus musculus [16] = assay: Percent effect on the body temperature was measured at a dose of 10 mg/kg; type: functional

## Nc1cccc(-c2cc(C3CC4CCC3N4)cnc2F)c1 (centres undefined)
Mus musculus [1]
  Body temperature: 5%
Mus musculus [2]
  AD50: 0.009 mg/kg
Mus musculus [3]
  AD50: 0.82 mg/kg
Mus musculus [4]
  ED50: 8.5 mg/kg
Mus musculus [5]
  ED50: 4 mg/kg
[6]
  pKi: 9.80
Mus musculus [7]
  Response: 1%
Mus musculus [8]
  Response: 0%

## COc1ccc(-c2cc(C3CC4CCC3N4)cnc2F)cc1 (centres undefined)
Mus musculus [9]
  Body temperature: 10%
Mus musculus [2]
  AD50: 0.05 mg/kg
Mus musculus [3]
  AD50: 0.52 mg/kg
Mus musculus [4]
  ED50: 3.6 mg/kg
Mus musculus [5]
  ED50: 16 mg/kg
[6]
  pKi: 10.22
Mus musculus [7]
  Response: 2%
Mus musculus [8]
  Response: 0%

## Nc1ccc(-c2cc(C3CC4CCC3N4)cnc2F)cc1 (centres undefined)
Mus musculus [1]
  Body temperature: 0%
Mus musculus [2]
  AD50: 0.005 mg/kg
Mus musculus [3]
  AD50: 1.8 mg/kg
Mus musculus [4]
  ED50: 6 mg/kg
Mus musculus [5]
  ED50: 10 mg/kg
[6]
  pKi: 10.05
Mus musculus [7]
  Response: 2%
Mus musculus [8]
  Response: 0%

## O=[N+]([O-])c1cccc(-c2cc(C3CC4CCC3N4)cnc2F)c1 (centres undefined)
Mus musculus [1]
  Body temperature: 5%
Mus musculus [2]
  AD50: 0.0005 mg/kg
Mus musculus [3]
  AD50: 0.13 mg/kg
Mus musculus [4]
  ED50: 6.5 mg/kg
Mus musculus [5]
  ED50: 20 mg/kg
[6]
  pKi: 10.30
Mus musculus [7]
  Response: 3%
Mus musculus [8]
  Response: 0%

## CN1CCC[C@H]1c1cccnc1 [NICOTINE]
Mus musculus [2]
  ED50: 1.3 mg/kg
Mus musculus [10]
  ED50: 1 mg/kg
Mus musculus [3]
  ED50: 0.65 mg/kg
Mus musculus [4]
  ED50: 0.5 mg/kg

## Fc1ccc(-c2cc(C3CC4CCC3N4)cnc2F)cc1 (centres undefined)
Mus musculus [9]
  Body temperature: inactive
Mus musculus [2]
  AD50: 0.0005 mg/kg
Mus musculus [3]
  AD50: 0.23 mg/kg
Mus musculus [4]
  ED50: 2 mg/kg
Mus musculus [5]
  ED50: 15 mg/kg
[6]
  pKi: 10.70
Mus musculus [7]
  Response: 2%
Mus musculus [8]
  Response: 10%

## Fc1cccc(-c2cc(C3CC4CCC3N4)cnc2F)c1 (centres undefined)
Mus musculus [9]
  Body temperature: 0%
Mus musculus [2]
  AD50: 0.005 mg/kg
  ED50: 3.5 mg/kg
Mus musculus [10]
  ED50: 1.8 mg/kg
Mus musculus [3]
  ED50: 3.3 mg/kg
Mus musculus [4]
  ED50: 0.36 mg/kg
Mus musculus [11]
  AD50: 20 mg/kg

## Fc1ncc(C2CC3CCC2N3)cc1-c1ccccc1 (single isomer, unassigned; (+))
[12]
  pKi: < 5.70
Mus musculus [2]
  AD50: 1 mg/kg
Mus musculus [3]
  AD50: 2.4 mg/kg
Mus musculus [13]; dose 15 mg/kg
  ED50: 8 mg/kg
Mus musculus [14]
  Response: 7%
Mus musculus [8]; 10 mg/kg
  Response: -0.4%

## Fc1ncc(C2CC3CCC2N3)cc1-c1ccccc1 (stereo in doubt; (-)-5a)
[12]
  pKi: < 5.70
Mus musculus [2]
  AD50: 0.08 mg/kg
Mus musculus [3]
  AD50: 0.7 mg/kg
Mus musculus [5]
  ED50: 10 mg/kg
[6]
  pKi: 9.59
Mus musculus [14]
  Response: 5%
Mus musculus [8]; 10 mg/kg
  Response: -0.8%

## Fc1ncc(C2CC3CCC2N3)cc1-c1ccccc1 (racemic)
[12]
  pKi: < 5.70
Mus musculus [2]
  AD50: 0.5 mg/kg
Mus musculus [3]
  AD50: 1.2 mg/kg
Mus musculus [4]
  ED50: 4.7 mg/kg
Mus musculus [13]; Mus musculus, read-out: ED50
  ED50: 4 mg/kg
Mus musculus [14]
  Response: 3%
Mus musculus [8]; 10 mg/kg
  Response: -0.5%

## Fc1ncc(C2CC3CCC2N3)cc1-c1cccc(Cl)c1 (centres undefined)
Mus musculus [2]
  AD50: 0.01 mg/kg
Mus musculus [3]
  AD50: 0.45 mg/kg
Mus musculus [5]
  ED50: 14 mg/kg
[6]
  pKi: 10.15
Mus musculus [7]
  Response: 3%
Mus musculus [8]
  Response: 0%
Mus musculus [15]
  Response: 15%
Mus musculus [16]
  Body temperature: 0%

## Fc1ccc(C2CC3CCC2N3)cn1 (centres undefined)
[6]
  pKi: 10.70

## O=[N+]([O-])c1ccc(-c2cc(C3CC4CCC3N4)cnc2F)cc1 (centres undefined)
Mus musculus [9]
  Body temperature: 0%
Mus musculus [2]
  AD50: 0.003 mg/kg
Mus musculus [3]
  AD50: 0.12 mg/kg
Mus musculus [4]
  ED50: 0.22 mg/kg
Mus musculus [7]
  Response: 5%

## COc1cccc(-c2cc(C3CC4CCC3N4)cnc2F)c1 (centres undefined)
Mus musculus [2]
  AD50: 0.008 mg/kg
Mus musculus [3]
  AD50: 2 mg/kg
Mus musculus [4]
  ED50: 6 mg/kg
Mus musculus [5]
  ED50: 8 mg/kg
[6]
  pKi: 9.92
Mus musculus [7]
  Response: 0%
Mus musculus [8]
  Response: 0%
Mus musculus [16]
  Body temperature: 0%

## Fc1ncc(C2CC3CCC2N3)cc1-c1ccc(Cl)cc1 (centres undefined)
Mus musculus [2]
  AD50: 0.0003 mg/kg
Mus musculus [3]
  AD50: 0.26 mg/kg
Mus musculus [5]
  ED50: 7 mg/kg
[6]
  pKi: 10.40
Mus musculus [7]
  Response: 2%
Mus musculus [8]
  Response: 0%
Mus musculus [15]
  Response: 50%
Mus musculus [16]
  Body temperature: 0%

## Clc1ccc([C@H]2C[C@@H]3CC[C@H]2N3)cn1 [(-)-EPIBATIDINE]
Mus musculus [2]
  ED50: 0.004 mg/kg
Mus musculus [10]
  ED50: 0.001 mg/kg
Mus musculus [3]
  ED50: 0.004 mg/kg
